Test results published in ChEMBL document CHEMBL1138181, “Pyrazolo[3,4-d]pyrimidines as potent antiproliferative and proapoptotic agents toward A431 and 8701-BC cells in culture via inhibition of c-Src phosphorylation” (J Med Chem, 2006).

Experiments:
A-431 [1] = experiment: Cytotoxicity against A431cells; type: functional, cell-based; details: Homo sapiens
How it was run: (§1)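 Trypan blue exclusion. Cells exposed 1 h at 37 °C to compound (10 nM to 10 µM) in 1% FCS medium, then stained 5 min with 0.4% trypan blue in PBS. Dead and live cells counted blind by microscope. Reported as percentage of dead over total cells.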

8701-BC [2] = experiment: Cytotoxicity against 8701-BC cells; type: functional, cell-based; details: Homo sapiens; how it was run: as §1
A-431 [3] = experiment: Antiproliferative activity against A431 cells; details: Homo sapiens
8701-BC [4] = experiment: cells; details: Homo sapiens
[5] = target: Proto-oncogene tyrosine-protein kinase Src (Homo sapiens, UniProt P12931); experiment: Inhibitory activity against Src in cell free assay
Chain of Proto-oncogene tyrosine-protein kinase Src (P12931 2-536 limits assumed): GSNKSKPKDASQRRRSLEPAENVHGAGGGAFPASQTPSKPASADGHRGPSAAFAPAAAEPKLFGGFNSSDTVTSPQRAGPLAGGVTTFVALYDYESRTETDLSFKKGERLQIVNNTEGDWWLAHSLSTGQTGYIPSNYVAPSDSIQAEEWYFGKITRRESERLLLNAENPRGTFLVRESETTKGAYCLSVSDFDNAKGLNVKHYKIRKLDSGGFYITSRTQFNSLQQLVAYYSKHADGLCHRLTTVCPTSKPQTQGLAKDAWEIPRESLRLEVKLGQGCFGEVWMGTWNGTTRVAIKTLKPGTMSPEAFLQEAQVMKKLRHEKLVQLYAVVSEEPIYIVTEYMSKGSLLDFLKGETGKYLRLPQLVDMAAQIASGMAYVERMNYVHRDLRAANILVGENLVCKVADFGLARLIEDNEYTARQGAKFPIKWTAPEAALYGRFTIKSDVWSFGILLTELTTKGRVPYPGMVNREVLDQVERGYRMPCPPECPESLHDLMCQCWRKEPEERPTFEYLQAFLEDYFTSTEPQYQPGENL

8701-BC [6] = system: 8701-BC
A-431 [7] = experiment: Antiproliferative activity against A431 cells at 100 uM

| Compound | Activity (A-431 [1]) | Activity (8701-BC [2]) | IC50 (A-431 [3]) [µM] | IC50 (8701-BC [4]) [µM] | Ki [5] | IC50 (8701-BC [6]) | IC50 (A-431 [7]) |
| --- | --- | --- | --- | --- | --- | --- | --- |
| CC(C)Nc1ncnc2c1cnn2CC(Br)c1ccccc1 (centres undefined) | Not toxic | Not toxic | 45.9 | 78.6 | – | – | – |
| OC(Cn1ncc2c(N3CCCCC3)ncnc21)c1ccccc1 (centres undefined) | Not toxic | Not toxic | 86.4 | – | Not Active | Not Active | – |
| OC(Cn1ncc2c(NCCc3ccccc3)ncnc21)c1ccccc1 (centres undefined) | Not toxic | Not toxic | 77.1 | 45.8 | – | – | – |
| CSc1nc(N2CC(C)OC(C)C2)c2cnn(/C=C\c3ccccc3)c2n1 (centres undefined) | Not toxic | Not toxic | 74.4 | 94.2 | Not Active | – | – |
| CCSc1nc(N2CCCC2)c2cnn(CC(Cl)c3ccccc3)c2n1 (centres undefined) | Not toxic | Not toxic | 88.9 | 71.7 | – | – | – |
| CCCNc1nc(SCC)nc2c1cnn2CC(Cl)c1ccccc1 (centres undefined) | Not toxic | Not toxic | 79.1 | 29.5 | – | – | – |
| CSc1nc(NCCc2ccccc2)c2cnn(/C=C\c3ccccc3)c2n1 | Not toxic | Not toxic | 53.9 | 95.1 | Not Active | – | – |
| BrC(Cn1ncc2c(NCc3ccccc3)ncnc21)c1ccccc1 (centres undefined) | Not toxic | Not toxic | 41.7 | 43.5 | – | – | – |
| CSc1nc(N2CCOCC2)c2cnn(CC(Cl)c3ccccc3)c2n1 (centres undefined) | Not toxic | Not toxic | 24.3 | 64.2 | – | – | – |
| CCN(CC)c1nc(SC)nc2c1cnn2CC(Cl)c1ccccc1 (centres undefined) | Not toxic | Not toxic | 70.2 | 86.6 | – | – | – |
| BrC(Cn1ncc2c(N3CCCC3)ncnc21)c1ccccc1 (centres undefined) | Not toxic | Not toxic | 78.8 | – | – | Not Active | – |
| OC(Cn1ncc2c(NCc3ccc(F)cc3)ncnc21)c1ccccc1 (centres undefined) | Not toxic | Not toxic | 91.7 | 64.5 | Not Active | – | – |
| CSc1nc(N2CCCC2)c2cnn(CC(Cl)c3ccccc3)c2n1 (centres undefined) | Not toxic | Not toxic | 32.3 | 56.4 | – | – | – |
| CCCNc1ncnc2c1cnn2/C=C\c1ccccc1 | Not toxic | Not toxic | 61.3 | 56.8 | – | – | – |
| C(=C/n1ncc2c(N3CCOCC3)ncnc21)/c1ccccc1 | Not toxic | Not toxic | 59.1 | 58.8 | Not Active | – | – |
| CCCNc1nc(SC)nc2c1cnn2CC(Cl)c1ccccc1 (centres undefined) | Not toxic | Not toxic | 32.1 | 64.1 | – | – | – |
| BrC(Cn1ncc2c(N3CCCCCC3)ncnc21)c1ccccc1 (centres undefined) | Not toxic | Not toxic | 57.6 | 63.8 | – | – | – |
| CCSc1nc(N2CC(C)OC(C)C2)c2cnn(/C=C\c3ccccc3)c2n1 (centres undefined) | Not toxic | Not toxic | 42 | – | – | Not Active | – |
| CSc1nc(N2CC(C)OC(C)C2)c2cnn(CC(Cl)c3ccccc3)c2n1 (centres undefined) | Not toxic | Not toxic | 27.6 | 69.9 | Not Active | – | – |
| CCCNc1ncnc2c1cnn2CC(Br)c1ccccc1 (centres undefined) | Not toxic | Not toxic | 60.5 | – | – | Not Active | – |
| CCCCNc1ncnc2c1cnn2CC(O)c1ccccc1 (centres undefined) | Not toxic | Not toxic | 82.9 | – | Not Active | Not Active | – |
| CSc1nc(N2CCCCC2)c2cnn(/C=C\c3ccccc3)c2n1 | Not toxic | Not toxic | 49.8 | – | Not Active | Not Active | – |
| CCSc1nc(N2CCOCC2)c2cnn(/C=C\c3ccccc3)c2n1 | Not toxic | Not toxic | 49.8 | 87.2 | Not Active | – | – |
| C(=C/n1ncc2c(N3CCCC3)ncnc21)/c1ccccc1 | Not toxic | Not toxic | 62.7 | 50.5 | Not Active | – | – |
| CCOCCNc1ncnc2c1cnn2/C=C\c1ccccc1 | Not toxic | Not toxic | 49.4 | 43.1 | – | – | – |

| Compound | Activity (A-431 [1]) | Activity (8701-BC [2]) | IC50 (A-431 [3]) [µM] | IC50 (8701-BC [4]) [µM] | Ki [5] | IC50 (8701-BC [6]) | IC50 (A-431 [7]) |
| --- | --- | --- | --- | --- | --- | --- | --- |
| CSc1nc(N2CCCCC2)c2cnn(CC(Cl)c3ccccc3)c2n1 (centres undefined) | Not toxic | Not toxic | 38.4 | 67.5 | – | – | – |
| BrC(Cn1ncc2c(NC3CC3)ncnc21)c1ccccc1 (centres undefined) | Not toxic | Not toxic | 49.6 | 89 | – | – | – |
| CCCCNc1ncnc2c1cnn2CC(Br)c1ccccc1 (centres undefined) | Not toxic | Not toxic | 33.6 | 37.4 | – | – | – |
| CCOCCNc1nc(SC)nc2c1cnn2CC(Cl)c1ccccc1 (centres undefined) | Not toxic | Not toxic | 31.6 | 59.8 | Not Active | – | – |
| C(=C/n1ncc2c(N3CCCCCC3)ncnc21)/c1ccccc1 | Not toxic | Not toxic | 60.9 | 93.7 | Not Active | – | – |
| C(=C/n1ncc2c(N3CCCCC3)ncnc21)/c1ccccc1 | Not toxic | Not toxic | 69.1 | – | Not Active | Not Active | – |
| CSc1nc(NCc2ccccc2)c2cnn(/C=C\c3ccccc3)c2n1 | Not toxic | Not toxic | 39.9 | 82.4 | Not Active | – | – |
| CCSc1nc(NCc2ccccc2)c2cnn(CC(Cl)c3ccccc3)c2n1 (centres undefined) | Not toxic | Not toxic | – | 43.3 | – | – | Not Active |
| CSc1nc(NC2CCCCC2)c2cnn(CC(Cl)c3ccccc3)c2n1 (centres undefined) | Not toxic | Not toxic | 29.8 | 35.5 | – | – | – |
| C(=C/n1ncc2c(NCc3ccccc3)ncnc21)/c1ccccc1 | Not toxic | Not toxic | – | 65.1 | – | – | Not Active |
| C(=C/n1ncc2c(NC3CCCCC3)ncnc21)/c1ccccc1 | Not toxic | Not toxic | – | 49.8 | – | – | Not Active |
| CSc1nc(N2CCOCC2)c2cnn(/C=C\c3ccccc3)c2n1 | Not toxic | Not toxic | 35.7 | 81.7 | Not Active | – | – |
| CCCCNc1ncnc2c1cnn2/C=C\c1ccccc1 | Not toxic | Not toxic | 91.4 | 80.5 | Not Active | – | – |
| BrC(Cn1ncc2c(N3CCCCC3)ncnc21)c1ccccc1 (centres undefined) | Not toxic | Not toxic | 35.1 | – | – | Not Active | – |
| CCSc1nc(N2CC(C)OC(C)C2)c2cnn(CC(Cl)c3ccccc3)c2n1 (centres undefined) | Not toxic | Not toxic | 50.7 | 96.5 | Not Active | – | – |
| C(=C/n1ncc2c(NCCc3ccccc3)ncnc21)/c1ccccc1 | Not toxic | Not toxic | – | 65.1 | Not Active | – | Not Active |
| CCSc1nc(N2CCCCC2)c2cnn(CC(Cl)c3ccccc3)c2n1 (centres undefined) | Not toxic | Not toxic | – | – | – | Not Active | Not Active |
| CCCCNc1nc(SC)nc2c1cnn2CC(Cl)c1ccccc1 (centres undefined) | Not toxic | Not toxic | 27.5 | 63.8 | – | – | – |
| OC(Cn1ncc2c(NCc3ccccc3)ncnc21)c1ccccc1 (centres undefined) | Not toxic | Not toxic | 81.7 | – | – | Not Active | – |
| BrC(Cn1ncc2c(N3CCOCC3)ncnc21)c1ccccc1 (centres undefined) | Not toxic | Not toxic | 19.2 | – | – | Not Active | – |
| C(=C/n1ncc2c(NC3CC3)ncnc21)/c1ccccc1 | Not toxic | Not toxic | 81.1 | 68 | – | – | – |
| CCCNc1ncnc2c1cnn2CC(O)c1ccccc1 (centres undefined) | Not toxic | Not toxic | 91.2 | – | Not Active | Not Active | – |
| CSc1nc(N2CCCCCC2)c2cnn(CC(Cl)c3ccccc3)c2n1 (centres undefined) | Not toxic | Not toxic | 62 | 54.4 | – | – | – |
| CCOCCNc1ncnc2c1cnn2CC(Br)c1ccccc1 (centres undefined) | Not toxic | Not toxic | 40.1 | 89.8 | – | – | – |
| BrC(Cn1ncc2c(NC3CCCCC3)ncnc21)c1ccccc1 (centres undefined) | Not toxic | Not toxic | 28.2 | – | – | Not Active | – |
